Measurements as given in ChEMBL document CHEMBL1138762, “Novel cyclooxygenase-1 inhibitors discovered using affinity fingerprints” (J Med Chem, 2004).

molecular target: T1, Prostaglandin G/H synthase 1 (Ovis aries) (UniProt P05979); details: 200 uM
T1 sequence (whole entry): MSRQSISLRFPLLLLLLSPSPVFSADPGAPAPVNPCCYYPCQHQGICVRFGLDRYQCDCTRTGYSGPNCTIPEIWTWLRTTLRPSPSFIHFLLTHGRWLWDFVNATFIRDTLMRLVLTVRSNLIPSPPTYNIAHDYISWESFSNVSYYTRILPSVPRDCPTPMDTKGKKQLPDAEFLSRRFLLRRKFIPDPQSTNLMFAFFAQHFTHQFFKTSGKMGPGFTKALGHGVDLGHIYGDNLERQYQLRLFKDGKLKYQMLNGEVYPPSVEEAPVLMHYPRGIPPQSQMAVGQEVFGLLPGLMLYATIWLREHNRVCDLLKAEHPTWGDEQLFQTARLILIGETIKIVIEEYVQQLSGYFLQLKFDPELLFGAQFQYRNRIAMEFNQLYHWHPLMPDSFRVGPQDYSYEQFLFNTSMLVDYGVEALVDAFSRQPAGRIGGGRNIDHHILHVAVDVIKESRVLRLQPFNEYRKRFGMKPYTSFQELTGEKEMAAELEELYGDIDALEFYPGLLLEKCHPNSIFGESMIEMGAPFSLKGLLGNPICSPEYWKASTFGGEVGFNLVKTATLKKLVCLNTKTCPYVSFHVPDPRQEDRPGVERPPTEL

| inhibition | Structure (SMILES) |
| --- | --- |
| < 50% | O=C(O)Cc1ccccc1Nc1c(Cl)cccc1Cl |

molecular target: T2, Prostaglandin G/H synthase 1 (Ovis aries, UniProt P05979); assay: In vitro inhibitory activity against ovine cyclooxygenase-1 (COX-1); details: not given
T2 sequence (P05979 whole entry): T1 sequence (whole entry)
Outline: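 Ovine COX-1 (0.17 unit/μL final) with heme (1 μM final) in Tris-HCl pH 8 buffer, preincubated with compound 10 min at room temperature. Started with saturating TMPD, then arachidonic acid to 10 μM, 5 min at room temperature. Absorbance increase at 590 nm. Half-log steps over −log[M] 9.0–3.5, DMSO 3% final. IC50 from nonlinear Hill fit, mean ± SEM of 2–5 determinations.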

| IC50 | Structure (SMILES) |
| --- | --- |
| 6 µM | O=C(c1ccccc1)c1ccc(O)c(C(=O)c2ccccc2)c1O |
| 29 µM | COc1c(O)ccc2c1oc1ccccc12 |
| 69 µM | O=C(Nc1ccccc1O)c1ccccc1Cl |

molecular target: T1, Prostaglandin G/H synthase 1 (Ovis aries); assay: In vitro inhibitory activity against ovine cyclooxygenase-1 (COX-1) at 200 uM; Inactive; details: not given

| Structure (SMILES) | inhibition |
| --- | --- |
| Cc1cc(NC(=O)C2=C(O)c3ccccc3S(=O)(=O)N2C)no1 | < 50% |
| CC(C)Cc1ccc(C(C)C(=O)O)cc1 (configuration not stated) | < 50% |
| CCCCC1C(=O)N(c2ccccc2)N(c2ccccc2)C1=O | < 50% |
| CC(C(=O)O)c1ccc(N2CC=CC2)c(Cl)c1 (configuration not stated) | < 50% |
| COc1ccc2cc([C@H](C)C(=O)O)ccc2c1 | < 50% |
| O=C(O)c1cc(-c2ccc(F)cc2F)ccc1O | < 50% |
| CCc1cccc2c3c([nH]c12)C(CC)(CC(=O)O)OCC3 (configuration not stated) | < 50% |
| COc1ccc2c(c1)c(CC(=O)OCC(=O)O)c(C)n2C(=O)c1ccc(Cl)cc1 | < 50% |

Further lines, results first:

| inhibition | Structure (SMILES) |
| --- | --- |
| < 50% | COc1ccc2cc(CC(=O)O)ccc2c1 |
| < 50% | CC(C(=O)O)c1ccc(N2Cc3ccccc3C2=O)cc1 (configuration not stated) |
| < 50% | CC(C(=O)O)c1cccc(C(=O)c2ccccc2)c1 (configuration not stated) |
| < 50% | COc1ccc2c(c1)c(CC(=O)O)c(C)n2C(=O)c1ccc(Cl)cc1 |
| < 50% | CN1C(C(=O)Nc2ccccn2)=C(O)c2ccccc2S1(=O)=O |
